Assay results from ChEMBL document CHEMBL3797175, “Discovery of 6-(difluoro(6-(4-fluorophenyl)-[1,2,4]triazolo[4,3-b][1,2,4]triazin-3-yl)methyl)quinoline as a highly potent and selective c-Met inhibitor” (Eur J Med Chem, 2016).
Calls of active or inactive are those of the source. No cut-off for these calls is given here.

Assays:
[1] = target: Hepatocyte growth factor receptor (Homo sapiens, UniProt P08581); experiment: Inhibition of c-Met phosphorylation at Tyrosine 1234 in human EBC1 cells at 10 nM after 1 hr by Western blot analysis; assay type: cell-based
Chain of Hepatocyte growth factor receptor (P08581 whole entry): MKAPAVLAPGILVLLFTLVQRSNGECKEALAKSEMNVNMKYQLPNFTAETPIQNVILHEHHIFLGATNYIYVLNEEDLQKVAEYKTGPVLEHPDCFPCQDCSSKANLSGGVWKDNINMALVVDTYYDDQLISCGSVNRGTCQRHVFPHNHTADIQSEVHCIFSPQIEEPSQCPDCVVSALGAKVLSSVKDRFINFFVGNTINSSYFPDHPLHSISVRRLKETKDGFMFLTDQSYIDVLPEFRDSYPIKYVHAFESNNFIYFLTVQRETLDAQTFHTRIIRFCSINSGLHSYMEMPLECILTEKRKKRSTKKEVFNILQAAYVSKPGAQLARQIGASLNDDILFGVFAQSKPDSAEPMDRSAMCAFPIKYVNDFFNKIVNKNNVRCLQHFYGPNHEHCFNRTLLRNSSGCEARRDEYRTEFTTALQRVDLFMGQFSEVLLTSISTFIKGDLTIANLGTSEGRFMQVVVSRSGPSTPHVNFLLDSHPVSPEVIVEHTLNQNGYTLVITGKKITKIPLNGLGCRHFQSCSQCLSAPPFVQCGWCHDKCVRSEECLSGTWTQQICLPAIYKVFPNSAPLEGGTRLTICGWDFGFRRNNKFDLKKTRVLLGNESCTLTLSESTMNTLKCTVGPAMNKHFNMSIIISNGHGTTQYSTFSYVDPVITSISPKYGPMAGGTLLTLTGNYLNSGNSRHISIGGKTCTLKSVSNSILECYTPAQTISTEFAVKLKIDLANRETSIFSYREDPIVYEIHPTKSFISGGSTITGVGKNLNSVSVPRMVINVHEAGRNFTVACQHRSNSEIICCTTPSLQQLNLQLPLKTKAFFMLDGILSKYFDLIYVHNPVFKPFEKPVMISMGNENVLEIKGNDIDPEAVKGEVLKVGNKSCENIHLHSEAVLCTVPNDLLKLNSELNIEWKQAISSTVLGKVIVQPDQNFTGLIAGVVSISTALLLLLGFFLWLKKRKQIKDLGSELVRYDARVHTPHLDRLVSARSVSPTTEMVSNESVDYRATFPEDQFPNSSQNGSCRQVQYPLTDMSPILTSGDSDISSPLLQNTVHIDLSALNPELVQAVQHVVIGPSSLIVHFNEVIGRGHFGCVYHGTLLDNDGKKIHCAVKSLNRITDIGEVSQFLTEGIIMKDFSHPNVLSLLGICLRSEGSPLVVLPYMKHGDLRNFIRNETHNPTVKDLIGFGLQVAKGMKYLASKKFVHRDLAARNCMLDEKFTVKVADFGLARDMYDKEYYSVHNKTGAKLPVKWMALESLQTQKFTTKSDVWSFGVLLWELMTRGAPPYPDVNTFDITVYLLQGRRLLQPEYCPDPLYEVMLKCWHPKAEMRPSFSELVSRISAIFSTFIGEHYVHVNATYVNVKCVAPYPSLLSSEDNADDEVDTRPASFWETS
How it was run: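 EBC-1 or MKN45 cells treated with compound 1 h at 37 °C without HGF, then lysed in 1× SDS sample buffer. Lysates run on 10% SDS-PAGE and transferred to nitrocellulose. Probed with antibodies to c-Met, phospho-c-Met, phospho-ERK1/2, phospho-AKT, AKT and GAPDH, then HRP secondary. ECL detection.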

[2] = target: Macrophage-stimulating protein receptor (Homo sapiens) (UniProt Q04912); experiment: Inhibition of recombinant RON (unknown origin) using poly (Glu, Tyr) 4:1 as substrate at 1000 nM incubated for 60 mins by ELISA relative to control
How it was run: (§1)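 Recombinant tyrosine kinases assayed on wells precoated with poly(Glu,Tyr)4:1 (20 µg/mL). ATP 10 µmol/L in HEPES pH 7.4 buffer with MgCl2, MnCl2, Na3VO4 and DTT; compound in 1% DMSO, 1% DMSO as control. Reaction 60 min at 37 °C. Phosphotyrosine detected with PY99 and HRP anti-mouse, o-phenylenediamine, A490. Inhibition % relative to control; two experiments.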

[3] = Selectivity ratio of IC50 for human NCI-H358 cells to IC50 for human MKN45 cells; assay type: ADME, cell-based
How it was run: (§2)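 Both IC50s in each ratio come from one proliferation assay. Cells were seeded and exposed the next day to a range of concentrations for 72 h, then read by SRB or MTT. IC50s were fitted by four-parameter concentration–response, with each concentration at least in triplicate and at least 2 experiments. BaF3/TPR-Met is murine pre-B BaF3 transfected with TPR-MET and puromycin-selected.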

[4] = Selectivity ratio of IC50 for human SNU16 cells to IC50 for human EBC1 cells; assay type: ADME, cell-based; conditions: snu-16
[5] = Cmax in Sprague-Dawley rat at 10 mg/kg, po administered as single dose; assay type: ADME, organism-based; parameters: dose 10 mg/kg, route oral; conditions: in vivo
How it was run: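 Male Sprague Dawley rats (n=3), single dose. iv 2 mg/kg in 1% DMA/9% Cremophor/90% saline. po 10 mg/kg in 0.5% CMC-Na. Where iv was 10 mg/kg: 10% DMSO/10% Tween 80/80% (40% PEG40); po in that case in 10% DMSO/5% Tween 80/85% saline.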

[6] = Selectivity ratio of IC50 for human Bel7404 cells to IC50 for mouse BAF3 cells expressing TPR-MET; assay type: ADME, cell-based; how it was run: as §2
[7] = Selectivity ratio of IC50 for human U87MG cells to IC50 for human EBC1 cells; assay type: ADME, cell-based; conditions: u-87mg atcc
[8] = Selectivity ratio of IC50 for human NCI-HCC827 cells to IC50 for human EBC1 cells; assay type: ADME, cell-based; how it was run: as §2
[9] = Tmax in Sprague-Dawley rat at 10 mg/kg, po administered as single dose; assay type: ADME, organism-based; conditions: in vivo
How it was run: (§3)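 Male Sprague-Dawley rats (n=3), single dose. IV 2 mg/kg in 1% DMA/9% Cremophor/90% saline; PO 10 mg/kg in 0.5% CMC-Na. For one compound, IV 10 mg/kg in DMSO/Tween 80/PEG40 and PO 10 mg/kg in 10% DMSO/5% Tween 80/85% saline.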

[10] = target: Hepatocyte growth factor receptor (Canis lupus familiaris) (UniProt Q75ZY9); experiment: Inhibition of c-Met in MDCK cells assessed as inhibition of HGF-induced branching morphogenesis at 0.4 to 10 nM after 5 days by microscopic analysis; assay type: cell-based
Chain of Hepatocyte growth factor receptor (Canis lupus familiaris) (Q75ZY9 whole entry): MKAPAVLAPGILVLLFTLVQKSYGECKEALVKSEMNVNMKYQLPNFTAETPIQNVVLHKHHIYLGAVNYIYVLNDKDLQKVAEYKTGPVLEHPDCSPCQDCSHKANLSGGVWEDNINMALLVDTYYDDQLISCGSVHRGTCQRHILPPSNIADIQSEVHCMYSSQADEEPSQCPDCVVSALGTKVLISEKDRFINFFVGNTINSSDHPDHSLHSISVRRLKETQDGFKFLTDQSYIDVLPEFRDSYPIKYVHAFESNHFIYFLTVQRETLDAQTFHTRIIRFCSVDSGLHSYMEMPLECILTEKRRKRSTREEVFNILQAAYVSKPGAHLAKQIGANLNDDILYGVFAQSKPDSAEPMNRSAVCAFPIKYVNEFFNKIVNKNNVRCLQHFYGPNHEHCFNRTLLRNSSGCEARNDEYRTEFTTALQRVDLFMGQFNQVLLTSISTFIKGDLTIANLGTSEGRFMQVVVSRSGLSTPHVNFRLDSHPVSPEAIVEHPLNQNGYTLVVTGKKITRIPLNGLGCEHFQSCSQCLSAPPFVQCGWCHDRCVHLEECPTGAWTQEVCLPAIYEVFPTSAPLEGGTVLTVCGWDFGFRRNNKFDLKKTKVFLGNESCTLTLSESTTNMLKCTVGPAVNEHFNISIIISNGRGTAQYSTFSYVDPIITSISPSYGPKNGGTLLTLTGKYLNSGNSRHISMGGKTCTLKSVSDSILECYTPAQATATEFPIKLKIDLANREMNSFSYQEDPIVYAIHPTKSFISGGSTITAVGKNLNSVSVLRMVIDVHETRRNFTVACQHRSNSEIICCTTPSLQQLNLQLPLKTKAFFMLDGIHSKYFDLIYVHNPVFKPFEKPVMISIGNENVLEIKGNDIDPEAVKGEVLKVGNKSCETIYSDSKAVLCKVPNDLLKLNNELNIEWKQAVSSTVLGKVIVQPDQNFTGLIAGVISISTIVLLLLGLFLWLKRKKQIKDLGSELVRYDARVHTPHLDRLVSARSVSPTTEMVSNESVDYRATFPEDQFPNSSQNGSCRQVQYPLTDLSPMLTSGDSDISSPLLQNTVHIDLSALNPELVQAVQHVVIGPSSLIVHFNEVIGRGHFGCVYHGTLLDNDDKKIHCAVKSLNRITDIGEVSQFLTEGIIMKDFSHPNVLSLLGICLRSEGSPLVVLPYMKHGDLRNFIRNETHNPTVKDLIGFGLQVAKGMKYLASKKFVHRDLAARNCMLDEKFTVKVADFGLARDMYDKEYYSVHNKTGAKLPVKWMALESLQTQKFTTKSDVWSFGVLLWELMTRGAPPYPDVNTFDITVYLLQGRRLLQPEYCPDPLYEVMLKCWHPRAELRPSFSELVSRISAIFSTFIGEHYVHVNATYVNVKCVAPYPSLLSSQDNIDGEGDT
How it was run: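 MDCK cells (2×10^4/mL) mixed 1:1 with collagen I and gelled 60 min at 37 °C. HGF (100 ng/mL) added with or without compound at various concentrations in growth medium. Medium renewed every 2 d; branching imaged by microscopy after 5 d. Three independent experiments.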

[11] = Selectivity ratio of IC50 for human HCT116 cells to IC50 for mouse BAF3 cells expressing TPR-MET; assay type: ADME, cell-based; how it was run: as §2
[12] = Selectivity ratio of IC50 for human PANC1 cells to IC50 for human EBC1 cells; assay type: ADME, cell-based; conditions: panc-1
How it was run: (§4)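 Each cell line was seeded in 96-well plates, then exposed the next day to a range of compound concentrations for 72 h. Growth was read by SRB or MTT assay, and IC50 was fitted by a four-parameter concentration-response curve. Each concentration was run at least in triplicate, in at least 2 experiments. BaF3/TPR-Met are murine pre-B BaF3 cells transfected with TPR-MET cDNA and selected in puromycin.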

[13] = target: Hepatocyte growth factor receptor (Canis lupus familiaris) (UniProt Q75ZY9); experiment: Inhibition of c-Met in MDCK cells assessed as inhibition of HGF-induced cell scattering after 24 hrs by crystal violet staining based microscopic analysis
How it was run: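 MDCK cells, 1.5×10^3 per well, grown overnight, then given increasing compound concentrations plus HGF (100 ng/mL). Incubated 24 h at 37 °C, 5% CO2. Fixed in 4% paraformaldehyde 15 min, stained with 0.2% crystal violet and imaged by microscopy. Three independent experiments.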

[14] = target: ALK tyrosine kinase receptor (Homo sapiens) (UniProt Q9UM73); experiment: Inhibition of recombinant ALK (unknown origin) using poly (Glu, Tyr) 4:1 as substrate at 1000 nM incubated for 60 mins by ELISA relative to control; how it was run: as §1
[15] = Selectivity ratio of IC50 for human NCI-H1299 cells to IC50 for mouse BAF3 cells expressing TPR-MET; assay type: ADME, cell-based; how it was run: as §2
[16] = Selectivity ratio of IC50 for human NCI-H596 cells to IC50 for mouse BAF3 cells expressing TPR-MET; assay type: ADME, cell-based; how it was run: as §2
[17] = Selectivity ratio of IC50 for human BGC823 cells to IC50 for mouse BAF3 cells expressing TPR-MET; assay type: ADME, cell-based; how it was run: as §2
NCI-H358 = experiment: Antiproliferative activity against human NCI-H358 cells after 72 hrs by SRB or MTT assay; assay type: functional, cell-based; conditions: NCI-H358, 72 h
How it was run: (§5)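 Cells seeded, exposed next day to a range of concentrations for 72 h. Growth read by sulforhodamine B or MTT. IC50 from four-parameter concentration-response fit. Each concentration tested at least in triplicate, with at least 2 experiments.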

[18] = Selectivity ratio of IC50 for human SMMC7721 cells to IC50 for human EBC1 cells; assay type: ADME, cell-based; conditions: smmc-7721; how it was run: as §4
[19] = Volume of distribution at steady state in Sprague-Dawley rat at 2 mg/kg, iv administered as single dose; assay type: ADME, organism-based; conditions: in vivo, read-out: Vdss; how it was run: as §3
[20] = Antiproliferative activity against human Bel7404 cells after 72 hrs by SRB or MTT assay; assay type: functional, cell-based; conditions: BEL-7404, 72 h; how it was run: as §5
[21] = Selectivity ratio of IC50 for human NCI-H460 cells to IC50 for human EBC1 cells; assay type: ADME, cell-based; how it was run: as §2
NCI-H460 = experiment: Antiproliferative activity against human NCI-H460 cells after 72 hrs by SRB or MTT assay; assay type: functional, cell-based; conditions: NCI-H460, 72 h; how it was run: as §5
[22] = target: Proto-oncogene tyrosine-protein kinase receptor Ret (Homo sapiens) (UniProt P07949); experiment: Inhibition of recombinant RET (unknown origin) using poly (Glu, Tyr) 4:1 as substrate at 1000 nM incubated for 60 mins by ELISA relative to control; how it was run: as §1
Chain of Proto-oncogene tyrosine-protein kinase receptor Ret (Homo sapiens) (P07949 whole entry): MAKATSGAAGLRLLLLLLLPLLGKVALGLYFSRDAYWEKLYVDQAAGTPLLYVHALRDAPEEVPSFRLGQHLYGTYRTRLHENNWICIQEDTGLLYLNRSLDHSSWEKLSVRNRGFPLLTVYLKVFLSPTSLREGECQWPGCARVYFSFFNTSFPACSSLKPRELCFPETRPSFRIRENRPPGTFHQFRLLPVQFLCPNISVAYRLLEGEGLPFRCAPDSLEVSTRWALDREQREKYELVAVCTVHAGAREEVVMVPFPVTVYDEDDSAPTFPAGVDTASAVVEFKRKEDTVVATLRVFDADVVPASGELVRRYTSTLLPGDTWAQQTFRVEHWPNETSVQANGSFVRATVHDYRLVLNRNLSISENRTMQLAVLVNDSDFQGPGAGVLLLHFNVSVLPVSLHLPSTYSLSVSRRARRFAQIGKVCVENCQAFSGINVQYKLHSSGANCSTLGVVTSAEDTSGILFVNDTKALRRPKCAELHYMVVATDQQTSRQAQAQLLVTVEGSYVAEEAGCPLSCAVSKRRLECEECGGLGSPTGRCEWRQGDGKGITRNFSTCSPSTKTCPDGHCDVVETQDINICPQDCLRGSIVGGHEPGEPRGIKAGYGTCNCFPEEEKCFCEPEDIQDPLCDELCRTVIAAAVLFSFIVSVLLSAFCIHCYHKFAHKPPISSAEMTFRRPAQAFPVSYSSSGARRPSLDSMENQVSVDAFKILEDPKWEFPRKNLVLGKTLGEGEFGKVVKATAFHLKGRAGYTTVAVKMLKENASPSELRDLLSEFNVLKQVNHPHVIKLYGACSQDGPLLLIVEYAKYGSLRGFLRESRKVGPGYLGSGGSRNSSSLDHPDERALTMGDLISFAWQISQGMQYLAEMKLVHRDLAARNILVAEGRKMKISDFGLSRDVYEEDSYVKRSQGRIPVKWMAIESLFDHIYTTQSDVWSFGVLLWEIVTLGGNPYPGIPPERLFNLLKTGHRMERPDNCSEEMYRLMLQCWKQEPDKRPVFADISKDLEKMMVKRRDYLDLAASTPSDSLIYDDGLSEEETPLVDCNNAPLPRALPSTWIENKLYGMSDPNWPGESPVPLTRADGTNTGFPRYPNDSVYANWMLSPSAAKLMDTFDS

- inhibition [1]: Active
- inhibition [2]: 33.9%
- Cmax [5]: 869 ng/mL
- Tmax [9]: 1 h
- inhibition [10]: Active
- inhibition [13]: Dose-dependent effect
- inhibition [14]: 2.1%
- IC50 (NCI-H358): > 10 µM
- Vd [19]: 4.89 L/kg
- IC50 (NCI-H460): > 10 µM
- inhibition [22]: 29.9%
Structure (SMILES): Fc1ccc(-c2cnc3nnc(C(F)(F)c4ccc5ncccc5c4)n3n2)cc1
- Ratio IC50 [3]: 10000
- Ratio IC50 [4]: 10000
- Ratio IC50 [6]: 10000
- Ratio IC50 [7]: 10000
- Ratio IC50 [8]: 10000
- Ratio IC50 [11]: 10000
- Ratio IC50 [12]: 10000
- Ratio IC50 [15]: 10000
- Ratio IC50 [16]: 10000
- Ratio IC50 [17]: > 10000
- Ratio IC50 [18]: 10000
- IC50 [20]: > 10 µM
- Ratio IC50 [21]: 10000
